According to ChEMBL document CHEMBL4152188, “Design, synthesis and biological evaluation of C(4) substituted monobactams as antibacterial agents against multidrug-resistant Gram-negative bacteria” (Eur J Med Chem, 2018):
In brackets after ≈: the same amount, converted by molar mass.

Columns and labels:
[1] = Metabolic bioavailability in human liver microsomes at 0.1 uM pre-incubated with compound followed by NADPH addition and measured after 60 mins by LC-MS/MS analysis; assay type: ADME, microsome
[2] = Elimination half life in mouse liver microsomes at 0.1 uM pre-incubated with compound followed by NADPH addition and measured after 60 mins by LC-MS/MS analysis; assay type: ADME, microsome; details: read-out: beta t1/2
Escherichia coli [3] = test: Antibacterial activity against extended-spectrum beta-lactamase producing Escherichia coli isolate 212648 after 18 hrs in presence of BPL by CLSI broth microdilution method; assay type: functional; details: isolate 212648, 18 h
Outline: (§1)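 CLSI broth microdilution against clinical isolates (ESBL E. coli, KPC-2 MDR K. pneumoniae, IMP-4 MDR P. aeruginosa; five per species). Iron limitation: Mueller-Hinton broth supplemented with 16 mg/liter 2,2'-bipyridyl to complex iron and induce iron uptake systems. Read-out: MIC.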

Klebsiella pneumoniae [4] = test: Antibacterial activity against KPC-2 producing Klebsiella pneumoniae isolate 212423 after 18 hrs in presence of BPL by CLSI broth microdilution method; assay type: functional; details: isolate 212423, 18 h; outline: as §1
Pseudomonas aeruginosa [5] = test: Antibacterial activity against IMP-4 producing Pseudomonas aeruginosa isolate 209471 after 18 hrs by CLSI broth microdilution method; assay type: functional; details: isolate 209471, 18 h
Pseudomonas aeruginosa [6] = test: Antibacterial activity against IMP-4 producing Pseudomonas aeruginosa isolate 209321 after 18 hrs in presence of BPL by CLSI broth microdilution method; assay type: functional; details: isolate 209321, 18 h; outline: as §1
Escherichia coli [7] = test: Antibacterial activity against extended-spectrum beta-lactamase producing Escherichia coli isolate 106342 after 18 hrs by CLSI broth microdilution method; assay type: functional; details: isolate 106342, 18 h
Klebsiella pneumoniae [8] = test: Antibacterial activity against KPC-2 producing Klebsiella pneumoniae isolate 209632 after 18 hrs in presence of BPL by CLSI broth microdilution method; assay type: functional; details: isolate 209632, 18 h; outline: as §1
Klebsiella pneumoniae [9] = test: Antibacterial activity against KPC-2 producing Klebsiella pneumoniae isolate 212423 after 18 hrs by CLSI broth microdilution method; assay type: functional; details: isolate 212423, 18 h
[10] = Intrinsic clearance in human liver microsomes assessed per g protein at 0.1 uM pre-incubated with compound followed by NADPH addition and measured after 60 mins by LC-MS/MS analysis; assay type: ADME, microsome; details: 1 h
Outline: (§2)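 Liver microsomes, 0.33 mg/mL microsomal protein, with an NADP+-regenerating system. Test article at 0.1 µM, incubated at 37°C. Samples were taken at 0, 7, 17, 30 and 60 min, and parent compound was measured by MS. Half-life, intrinsic clearance (ml/min/g protein) and MF (%) are derived from parent loss.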

Pseudomonas aeruginosa [11] = test: Antibacterial activity against IMP-4 producing Pseudomonas aeruginosa isolate 207272 after 18 hrs in presence of BPL by CLSI broth microdilution method; assay type: functional; details: isolate 207272, 18 h; outline: as §1
Pseudomonas aeruginosa [12] = test: Selectivity index, ratio of MIC for against IMP-4 producing Pseudomonas aeruginosa isolate 208247 to MIC for against IMP-4 producing Pseudomonas aeruginosa isolate 208247 in presence of BPL; assay type: functional
Escherichia coli [13] = test: Selectivity index, ratio of MIC for against extended-spectrum beta-lactamase producing Escherichia coli isolate 106342 to MIC for extended-spectrum beta-lactamase producing Escherichia coli isolate 106342 in presence of BPL; assay type: functional
Klebsiella pneumoniae [14] = test: Antibacterial activity against KPC-2 producing Klebsiella pneumoniae isolate 212229 after 18 hrs by CLSI broth microdilution method; assay type: functional; details: isolate 212229, 18 h
[15] = Intrinsic clearance in mouse liver microsomes assessed per g protein at 0.1 uM pre-incubated with compound followed by NADPH addition and measured after 60 mins by LC-MS/MS analysis; assay type: ADME, microsome; details: 1 h; outline: as §2

| SMILES | Fh at 1 h, 0.1 µM [1] | half-life at 0.1 µM [2] | MIC (Escherichia coli [3]) | MIC (Klebsiella pneumoniae [4]) | MIC (Pseudomonas aeruginosa [5]) | MIC (Pseudomonas aeruginosa [6]) | MIC (Escherichia coli [7]) | MIC (Klebsiella pneumoniae [8]) | MIC (Klebsiella pneumoniae [9]) | CLint [10] | MIC (Pseudomonas aeruginosa [11]) | Selectivity Index (Pseudomonas aeruginosa [12]) | Selectivity Index (Escherichia coli [13]) | MIC (Klebsiella pneumoniae [14]) | CLint [15] |
| --- | --- | --- | --- | --- | --- | --- | --- | --- | --- | --- | --- | --- | --- | --- | --- |
| CC(C)C(O/N=C(\C(=O)N[C@@H]1C(=O)N(S(=O)(=O)O)[C@@H]1CCl)c1csc(N)n1)c1cc(=O)c(O)cn1O (stereo not given in full) | 63.9% | 1.2 h | 0.25 µg/mL | 0.5 µg/mL | 8 µg/mL (≈ 14.2 µM) | 8 µg/mL | 1 µg/mL (≈ 1.77 µM) | 4 µg/mL | 0.5 µg/mL (≈ 0.885 µM) | 11.1 mL/min/g | 4 µg/mL | 1 | 4 | 0.5 µg/mL (≈ 0.885 µM) | 29 mL/min/g |
| CC(C)C(O/N=C(\C(=O)N[C@@H]1C(=O)N(S(=O)(=O)O)C12CCCC2)c1csc(N)n1)c1cc(=O)c(O)cn1O (stereo not given in full) | 71.6% | 6.25 h | 0.5 µg/mL | 0.5 µg/mL | 16 µg/mL (≈ 28 µM) | 8 µg/mL | 0.5 µg/mL (≈ 0.876 µM) | 0.25 µg/mL | 2 µg/mL (≈ 3.51 µM) | 7.76 mL/min/g | 8 µg/mL | 2 | 2 | 1 µg/mL (≈ 1.75 µM) | 5.59 mL/min/g |
| CC(C)C(O/N=C(\C(=O)N[C@@H]1C(=O)N(S(=O)(=O)O)[C@@H]1COC(N)=O)c1csc(N)n1)c1cc(=O)c(O)cn1O (stereo not given in full) | 62.2% | 10.3 h | 0.25 µg/mL | 0.5 µg/mL | 8 µg/mL (≈ 13.6 µM) | 4 µg/mL | 0.5 µg/mL (≈ 0.848 µM) | 2 µg/mL | 1 µg/mL (≈ 1.7 µM) | 11.9 mL/min/g | 4 µg/mL | 1 | 2 | 1 µg/mL (≈ 1.7 µM) | 3.41 mL/min/g |
| CC(C)C(O/N=C(\C(=O)N[C@@H]1C(=O)N(S(=O)(=O)O)[C@@H]1Cn1cc(COCc2cc(=O)c(O)cn2O)nn1)c1csc(N)n1)c1cc(=O)c(O)cn1O (stereo not given in full) | 42.8% | 1.29 h | 8 µg/mL | 0.25 µg/mL | 8 µg/mL (≈ 10.4 µM) | 4 µg/mL | 16 µg/mL (≈ 20.9 µM) | 0.25 µg/mL | 2 µg/mL (≈ 2.61 µM) | 26.2 mL/min/g | 2 µg/mL | 1 | 2 | 2 µg/mL (≈ 2.61 µM) | 27.1 mL/min/g |
